The values below come from ChEMBL document CHEMBL1671655, “Anidulafungin is fungicidal and exerts a variety of postantifungal effects against Candida albicans, C. glabrata, C. parapsilosis, and C. krusei isolates” (2009).

In brackets after ≈: the same amount, converted by molar mass. Activity calls are given as the source filed them. No cut-off for these calls is given here. Starred links: 1 amine or outer side, 2 acyl side, 3 side chain; linkers in the order of their positions; H or OH if unused. Positions of bridges follow the written chain, without caps; N, C: chain ends. Non-standard residues stand in square brackets, D forms with d. Residues, ends and D or L forms follow the SMILES beside them. *: point of attachment. pTerphenylCO(4''-OnC5H11) = CCCCCOc1ccc(-c2ccc(-c3ccc(C(=O)*)cc3)cc2)cc1; Orn(4R-OH,5R-OH) = O=C([C@H](C[C@@H](O)[C@@H](O)N[*:3])N[*:1])[*:2]; hTyr(3S-OH,4S-OH) = N[C@H](C(=O)O)[C@H](O)[C@@H](O)c1ccc(O)cc1; Pro(3S-OH,4S-Me) = C[C@H]1CN[C@H](C(=O)O)[C@H]1O; Hyp = O=C(O)[C@@H]1C[C@@H](O)CN1

Test [1] relates to Pichia kudriavzevii. The experiment in a line: Antifungal activity against Candida krusei assessed as time period for bacterial regrowth inhibition after 1 hr drug exposure. Type of test: functional.
Test [2] deals with Candida parapsilosis. The experiment in a line: Fungicidal activity against Candida parapsilosis isolate S assessed as log reduction in bacterial count at 16 times MIC after 48 hrs by time-kill analysis. It is filed as functional. Particulars: Lodderomyces parapsilosis. The procedure, abridged:
(§1)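 Isolates subcultured twice on SDA, then suspended to 0.5 McFarland and diluted into RPMI 1640 (MOPS, pH 7.0) with or without anidulafungin, giving about 1 x 10^5 to 5 x 10^5 CFU/ml. Tubes were shaken at 35°C. Samples were taken at 0, 2, 4, 8, 12, 24 and 48 h, serially diluted 10-fold, plated on SDA, and CFU counted after 48 h at 35°C. Each isolate was run twice; mean values.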

The subject of test [3] is Candida parapsilosis. Put plainly: Increase in susceptibility to calcofluor white in Candida parapsilosis isolate A assessed as cell wall damage at 4 times MIC after 1 hr relative to control. It is filed as functional, organism-based. The procedure, abridged:
(§2)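 Candida given a 1-h anidulafungin pulse in MOPS-buffered RPMI 1640 (pH 7.0) at 35°C, washed three times by centrifugation, and regrown drug-free. Cells collected 8 h later, grown in YPD with 1% glucose to exponential phase, and set to OD599 0.1. Undiluted culture and 10-fold dilutions (4 µl) spotted on YPD plates with calcofluor white, then 30°C for 72 h. Triplicate; compared with no-drug cells.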

Test [4] has as its system Nakaseomyces glabratus. The experiment in a line: Antifungal activity against Candida glabrata isolate 3 by CLSI M27-A3 broth microdilution method. Type of test: functional. The procedure, abridged:
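CLSI M27-A3 broth microdilution in RPMI 1640 buffered to pH 7.0 with MOPS. Starting inoculum 0.5 x 10^3 to 2.5 x 10^3 cells/ml, incubated at 35°C. MIC read as the lowest concentration giving >50% growth reduction versus control. Each isolate tested on at least three occasions.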

For test [5], the system named is Candida albicans. Put plainly: Fungicidal activity against Candida albicans isolate 2 assessed as log reduction in bacterial count at MIC after drug exposure for 1 hr followed by washout measured after 48 hrs in the absence of drug by PAFE study. It is filed as functional. The procedure, abridged: (§3)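 Starting inoculum ~1 x 10^5 to 5 x 10^5 CFU/ml in MOPS-buffered RPMI 1640 (pH 7.0) with drug at multiples of the CLSI M27-A3 MIC. After 1 h at 35°C, cells washed and centrifuged three times at 1,400 x g for 10 min, then resuspended in warm drug-free RPMI. Shaken at 35°C and plated on SDA at 0–48 h; CFU counted after 48 h. Run twice per isolate; means.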

The test system of test [6] is Candida parapsilosis. Put plainly: Increase in susceptibility to SDS in Candida parapsilosis isolate 1 assessed as cell wall damage at 16 times MIC after 1 hr relative to control. It is filed as functional, organism-based. The procedure, abridged:
(§4)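 Cells recovered 8 h after a 1-h drug exposure were grown in YPD with 1% glucose to exponential phase and adjusted to OD599 0.1. Undiluted culture and 10-fold serial dilutions were spotted onto YPD plates containing SDS (0.01 to 0.04%), then incubated 72 h at 30°C. Growth compared with unexposed control cells; triplicate.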

Test [7] relates to Pichia kudriavzevii. The experiment in a line: Fungicidal activity against Candida krusei isolate ATCC 6258 assessed as log reduction in bacterial count at 16 times MIC after 48 hrs by time-kill analysis. Type of test: functional. Particulars: isolate ATCC 6258, 48 h. The procedure, abridged: (§5)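 Isolates subcultured twice on SDA, suspended to 0.5 McFarland, giving ~1 x 10^5 to 5 x 10^5 CFU/ml in MOPS-buffered RPMI 1640 (pH 7.0) with or without drug at multiples of MIC (MIC by CLSI M27-A3). Tubes shaken at 35°C with continuous drug. Sampled at 0–48 h, diluted 10-fold and plated on SDA; CFU counted after 48 h at 35°C. Run twice per isolate; means.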

The subject of test [8] is Nakaseomyces glabratus. Put plainly: Fungicidal activity against Candida glabrata isolate 2 assessed as log reduction in bacterial count at 16 times MIC after 48 hrs by time-kill analysis. It is filed as functional. The settings on record: isolate 2, 48 h. The procedure, abridged: as §5
Test [9] has as its system Candida parapsilosis. Put plainly: Antifungal activity against Candida parapsilosis isolate 1 assessed as time period for bacterial growth inhibition at 16 times MIC after 1 hr drug exposure. Type of test: functional. The procedure, abridged:
(§6)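 Inoculum of about 1 x 10^5 to 5 x 10^5 CFU/ml in MOPS-buffered RPMI (pH 7.0), shaken at 35°C and exposed to drug for 1 h. Cells then washed and centrifuged three times and resuspended in drug-free warm RPMI. Samples plated on SDA at 0, 2, 4, 8, 12, 24 and 48 h, with CFU counted after 48 h at 35°C. Run twice per isolate; values are means.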

The subject of test [10] is Candida parapsilosis. The experiment in a line: Fungicidal activity against Candida parapsilosis isolate 1 assessed as log reduction in bacterial count at 16 times MIC after drug exposure for 1 hr followed by washout measured after 48 hrs in the absence of drug by PAFE study. It is filed as functional. Particulars: Lodderomyces parapsilosis. The procedure, abridged:
as §3

Test [11] has as its system Candida parapsilosis. The experiment in a line: Fungicidal activity against Candida parapsilosis isolate S assessed as log reduction in bacterial count at 16 times MIC after drug exposure for 1 hr followed by washout measured after 48 hrs in the absence of drug by PAFE study. The settings on record: Lodderomyces parapsilosis. Type of test: functional. The procedure, abridged: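 Inoculum about 1 x 10^5 to 5 x 10^5 CFU/ml in RPMI 1640 (MOPS, pH 7.0) with drug, shaken at 35°C for 1 h. Cells were then washed and centrifuged at 1,400 x g for 10 min (3 cycles) and resuspended in warm drug-free RPMI. Samples plated on SDA at 0, 2, 4, 8, 12, 24 and 48 h; CFU counted after 48 h at 35°C. Run twice per isolate; means.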

In test [12] the test system is Candida parapsilosis. The experiment in a line: Fungicidal activity against Candida parapsilosis isolate A assessed as log reduction in bacterial count at MIC after 48 hrs by time-kill analysis. It is filed as functional. The settings on record: Lodderomyces parapsilosis. The procedure, abridged:
as §1

Test [13] relates to Candida albicans. The experiment in a line: Fungicidal activity against Candida albicans ATCC 90028 assessed as log reduction in bacterial count at 4 times MIC after drug exposure for 1 hr followed by washout measured after 48 hrs in the absence of drug by PAFE study. It is filed as functional. The procedure, abridged: as §3
In test [14] the test system is Candida parapsilosis. The experiment in a line: Increase in susceptibility to calcofluor white in Candida parapsilosis isolate 1 assessed as cell wall damage at MIC after 1 hr relative to control. It is filed as functional, organism-based. The procedure, abridged: as §2
Test [15] relates to Candida albicans. The experiment in a line: Fungicidal activity against Candida albicans isolate S assessed as log reduction in bacterial count at MIC after drug exposure for 1 hr followed by washout measured after 48 hrs in the absence of drug by PAFE study. Type of test: functional. The procedure, abridged:
as §3

In test [16] the test system is Candida albicans. The experiment in a line: Increase in susceptibility to SDS in Candida albicans ATCC 90028 assessed as cell wall damage at MIC after 1 hr relative to control. Type of test: functional, organism-based. The procedure, abridged:
as §4

In test [17] the test system is Nakaseomyces glabratus. Put plainly: Increase in susceptibility to SDS in Candida glabrata isolate 1 assessed as cell wall damage at 16 times MIC after 1 hr relative to control. Type of test: functional, organism-based. The procedure, abridged: as §4
For test [18], the system named is Candida parapsilosis. The experiment in a line: Antifungal activity against Candida parapsilosis isolate 1 assessed as time period for bacterial growth inhibition at 4 times MIC after 1 hr drug exposure. It is filed as functional. The procedure, abridged: as §6
Test [19] relates to Nakaseomyces glabratus. Put plainly: Increase in susceptibility to SDS in Candida glabrata isolate 1 assessed as cell wall damage at 4 times MIC after 1 hr relative to control. Type of test: functional, organism-based. The procedure, abridged: as §4
Test [20] relates to Candida albicans. The experiment in a line: Fungicidal activity against Candida albicans isolate 2 assessed as log reduction in bacterial count at 4 times MIC after 48 hrs by time-kill analysis. The settings on record: isolate 2, 48 h. It is filed as functional. The procedure, abridged:
as §5

The subject of test [21] is Candida parapsilosis. The experiment in a line: Increase in susceptibility to SDS in Candida parapsilosis isolate 1 assessed as cell wall damage at 4 times MIC after 1 hr relative to control. It is filed as functional, organism-based. The procedure, abridged:
as §4

Test [22] concerns Nakaseomyces glabratus. Put plainly: Increase in susceptibility to SDS in Candida glabrata isolate 3 assessed as cell wall damage at MIC after 1 hr relative to control. Type of test: functional, organism-based. The procedure, abridged: as §4

Turning to `CCCCCOc1ccc(-c2ccc(-c3ccc(C(=O)N[C@H]4C[C@@H](O)[C@@H](O)NC(=O)[C@@H]5[C@@H](O)[C@@H](C)CN5C(=O)[C@H]([C@@H](C)O)NC(=O)[C@H]([C@H](O)[C@@H](O)c5ccc(O)cc5)NC(=O)[C@@H]5C[C@@H](O)CN5C(=O)[C@H]([C@@H](C)O)NC4=O)cc3)cc2)cc1` [ANIDULAFUNGIN] ({pTerphenylCO(4''-OnC5H11)}-[Orn(4R-OH,5R-OH)]T[Hyp][hTyr(3S-OH,4S-OH)]T[Pro(3S-OH,4S-Me)]; lactam 1-C), the Time entry in [1] is “>=12 hr”; in [9] it was 8 h; in [18], 8 h. In addition, the log reduction in [2] was determined as 3.11 log CFU/ml; in test [5], 0.86; in test [7], 3.2 log CFU/ml; in test [8], 3.14 log CFU/ml; in test [10], 3.17; in [11], 3.05. Also, the log reduction is 1.76 log CFU/ml in [12], 1.89 in [13], 1.59 log CFU/ml in [15] and 2.33 log CFU/ml in test [20]. Further, the result in [3], in test [6], in [14], in [16], in [17] and in test [19] was Active. Moreover, the outcome in [21] and in test [22] was Active. In test [4], it took 0.03 µg/mL (≈ 0.0263 µM) to inhibit growth (MIC).

One may read the MIC as the lowest concentration found to suppress growth. Lower therefore signals a more susceptible organism.
